Results published in ChEMBL document CHEMBL3877325, “Novel salicylanilides from 4,5-dihalogenated salicylic acids: Synthesis, antimicrobial activity and cytotoxicity” (Bioorg Med Chem, 2017).
In brackets after ≈: the same amount, converted by molar mass.

What was measured:
[1] = tested on: Mycobacterium tuberculosis; experiment: Antimycobacterial activity against Mycobacterium tuberculosis H37Rv My 331/88 after 14 days by micromethod; format: functional; conditions: H37Rv My 331/88, 336 h
How it was run: (§1)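 MIC micromethod in Šula's semisynthetic medium at 37 °C, read after 14 and 21 days. Compounds added as DMSO solutions at 500 down to 0.5 µM (twofold-type series: 500, 250, 125, 62.5, 32, 16, 8, 4, 2, 1, 0.5 µM). Isoniazid standard given in sterile water.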

Mycobacterium avium [2] = experiment: Antimycobacterial activity against Mycobacterium avium My 330/80 after 14 days by micromethod; format: functional; conditions: My 330/80, 336 h
How it was run: (§2)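 M. avium My 330/80 (collection strain) inoculated at 10^-5 dilution into Šula's semisynthetic medium. Compounds added from DMSO solutions at 500, 250, 125, 62.5, 32, 16, 8, 4, 2, 1 and 0.5 µM. MIC determined by micromethod at 37 °C, read after 14 and 21 days.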

Mycobacterium kansasii [3] = experiment: Antimycobacterial activity against Mycobacterium kansasii isolate 6509/96 after 21 days by micromethod; format: functional; conditions: isolate 6509/96, 504 h
How it was run: (§3)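 MIC in Šula's semisynthetic medium at 37 °C, read after 7, 14 and 21 days. Inoculum is strain dilution 10^-4; 235/80 is a collection strain and 6509/96 a clinical isolate. Compounds are added as DMSO solutions at 500, 250, 125, 62.5, 32, 16, 8, 4, 2, 1 and 0.5 µM. INH (in sterile water) and PAS are the reference drugs.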

Mycobacterium kansasii [4] = experiment: Antimycobacterial activity against Mycobacterium kansasii isolate 235/80 after 14 days by micromethod; format: functional; conditions: isolate 235/80, 336 h; how it was run: as §3
[5] = Selectivity index, ratio of IC50 for human HepG2 cells to MIC for Mycobacterium tuberculosis H37Rv after 21 days; format: toxicity, cell-based; conditions: HepG2 cells versus Mycobacterium tuberculosis H37Rv, read-out: Selectivity Index
How it was run: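 HepG2 cells (passages 33-37) seeded at 1 × 10^4 per well and treated next day with 0.1–100 µM in triplicate. After 24 h at 37 °C, 5% CO2, MTS reagent added for 2 h and absorbance read at 490 nm. IC50 taken from viability relative to untreated control, then divided by the 21-day H37Rv MIC.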

Mycobacterium kansasii [6] = experiment: Antimycobacterial activity against Mycobacterium kansasii isolate 6509/96 after 7 days by micromethod; format: functional; conditions: isolate 6509/96, 168 h; how it was run: as §3
Mycobacterium kansasii [7] = experiment: Antimycobacterial activity against Mycobacterium kansasii isolate 235/80 after 7 days by micromethod; format: functional; conditions: isolate 235/80, 168 h; how it was run: as §3
Mycobacterium kansasii [8] = experiment: Antimycobacterial activity against Mycobacterium kansasii isolate 235/80 after 21 days by micromethod; format: functional; conditions: isolate 235/80, 504 h; how it was run: as §3
[9] = tested on: Mycobacterium tuberculosis; experiment: Antimycobacterial activity against Mycobacterium tuberculosis H37Rv My 331/88 after 21 days by micromethod; format: functional; conditions: H37Rv My 331/88, 504 h; how it was run: as §1
Mycobacterium kansasii [10] = experiment: Antimycobacterial activity against Mycobacterium kansasii isolate 6509/96 after 14 days by micromethod; format: functional; conditions: isolate 6509/96, 336 h; how it was run: as §3
[11] = Cytotoxicity against human HepG2 cells assessed as reduction in cell viability after 24 hrs by MTS assay; format: toxicity, cell-based
How it was run: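 HepG2 cells (passages 33-37) are grown in MEM with 10% FBS, L-glutamine and non-essential amino acids. They are seeded at 1 × 10^4 cells/well and treated next day with 0.1-100 µM in triplicate for 24 h at 37 °C, 5% CO2. MTS reagent is added for 2 h and A490 read.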

Mycobacterium avium [12] = experiment: Antimycobacterial activity against Mycobacterium avium My 330/80 after 21 days by micromethod; format: functional; conditions: My 330/80, 504 h; how it was run: as §2

Structure (SMILES)	MIC [1]	MIC (Mycobacterium avium [2])	MIC (Mycobacterium kansasii [3])	MIC (Mycobacterium kansasii [4])	selectivity ratio at 504 h [5]	MIC (Mycobacterium kansasii [6])	MIC (Mycobacterium kansasii [7])	MIC (Mycobacterium kansasii [8])	MIC [9]	MIC (Mycobacterium kansasii [10])	IC50 at 24 h [11]	MIC (Mycobacterium avium [12])
O=C(Nc1ccc(Cl)c(Cl)c1)c1ccc(Cl)cc1O	4 µM (≈ 1.27 µg/mL)	16 µM (≈ 5.07 µg/mL)	8 µM (≈ 2.53 µg/mL)	8 µM (≈ 2.53 µg/mL)	0.56	4 µM (≈ 1.27 µg/mL)	4 µM (≈ 1.27 µg/mL)	8 µM (≈ 2.53 µg/mL)	4 µM (≈ 1.27 µg/mL)	4 µM (≈ 1.27 µg/mL)	2.23 µM	16 µM (≈ 5.07 µg/mL)
O=C(Nc1ccc(Br)cc1)c1ccc(Cl)cc1O	4 µM (≈ 1.31 µg/mL)	16 µM (≈ 5.23 µg/mL)	8 µM (≈ 2.61 µg/mL)	4 µM (≈ 1.31 µg/mL)	0.81	4 µM (≈ 1.31 µg/mL)	4 µM (≈ 1.31 µg/mL)	4 µM (≈ 1.31 µg/mL)	4 µM (≈ 1.31 µg/mL)	8 µM (≈ 2.61 µg/mL)	3.24 µM	16 µM (≈ 5.23 µg/mL)
O=C(Nc1ccc(C(F)(F)F)cc1)c1ccc(Cl)cc1O	4 µM (≈ 1.26 µg/mL)	8 µM (≈ 2.53 µg/mL)	4 µM (≈ 1.26 µg/mL)	4 µM (≈ 1.26 µg/mL)	0.66	2 µM (≈ 0.631 µg/mL)	2 µM (≈ 0.631 µg/mL)	4 µM (≈ 1.26 µg/mL)	4 µM (≈ 1.26 µg/mL)	2 µM (≈ 0.631 µg/mL)	2.64 µM	8 µM (≈ 2.53 µg/mL)
O=C(Nc1ccc(Br)cc1)c1cc(Cl)ccc1O	8 µM (≈ 2.61 µg/mL)	8 µM (≈ 2.61 µg/mL)	8 µM (≈ 2.61 µg/mL)	4 µM (≈ 1.31 µg/mL)	0.2	4 µM (≈ 1.31 µg/mL)	4 µM (≈ 1.31 µg/mL)	4 µM (≈ 1.31 µg/mL)	16 µM (≈ 5.23 µg/mL)	8 µM (≈ 2.61 µg/mL)	3.14 µM	8 µM (≈ 2.61 µg/mL)
O=C(Nc1ccc(C(F)(F)F)cc1)c1cc(Cl)ccc1O	2 µM (≈ 0.631 µg/mL)	8 µM (≈ 2.53 µg/mL)	2 µM (≈ 0.631 µg/mL)	1 µM (≈ 0.316 µg/mL)		2 µM (≈ 0.631 µg/mL)	1 µM (≈ 0.316 µg/mL)	1 µM (≈ 0.316 µg/mL)	2 µM (≈ 0.631 µg/mL)	2 µM (≈ 0.631 µg/mL)		8 µM (≈ 2.53 µg/mL)
O=C(Nc1cc(C(F)(F)F)cc(C(F)(F)F)c1)c1cc(Br)ccc1O	2 µM (≈ 0.856 µg/mL)	16 µM (≈ 6.85 µg/mL)	8 µM (≈ 3.43 µg/mL)	8 µM (≈ 3.43 µg/mL)	3.4	4 µM (≈ 1.71 µg/mL)	4 µM (≈ 1.71 µg/mL)	8 µM (≈ 3.43 µg/mL)	2 µM (≈ 0.856 µg/mL)	8 µM (≈ 3.43 µg/mL)	7.8 µM	16 µM (≈ 6.85 µg/mL)
O=C(Nc1cc(C(F)(F)F)cc(C(F)(F)F)c1)c1ccc(Cl)cc1O	4 µM (≈ 1.53 µg/mL)	16 µM (≈ 6.14 µg/mL)	8 µM (≈ 3.07 µg/mL)	8 µM (≈ 3.07 µg/mL)	2.39	8 µM (≈ 3.07 µg/mL)	8 µM (≈ 3.07 µg/mL)	16 µM (≈ 6.14 µg/mL)	4 µM (≈ 1.53 µg/mL)	8 µM (≈ 3.07 µg/mL)	9.55 µM	16 µM (≈ 6.14 µg/mL)
O=C(Nc1ccc(C(F)(F)F)cc1)c1cc(Br)ccc1O	1 µM (≈ 0.36 µg/mL)	1 µM (≈ 0.36 µg/mL)	4 µM (≈ 1.44 µg/mL)	2 µM (≈ 0.72 µg/mL)	1.81	2 µM (≈ 0.72 µg/mL)	2 µM (≈ 0.72 µg/mL)	4 µM (≈ 1.44 µg/mL)	1 µM (≈ 0.36 µg/mL)	4 µM (≈ 1.44 µg/mL)	1.81 µM	1 µM (≈ 0.36 µg/mL)
O=C(Nc1ccc(Cl)c(Cl)c1)c1cc(Br)ccc1O	4 µM (≈ 1.44 µg/mL)	8 µM (≈ 2.89 µg/mL)	4 µM (≈ 1.44 µg/mL)	8 µM (≈ 2.89 µg/mL)	7.87	2 µM (≈ 0.722 µg/mL)	8 µM (≈ 2.89 µg/mL)	8 µM (≈ 2.89 µg/mL)	4 µM (≈ 1.44 µg/mL)	2 µM (≈ 0.722 µg/mL)	31.5 µM	8 µM (≈ 2.89 µg/mL)
O=C(Nc1ccc(C(F)(F)F)cc1)c1ccc(Br)cc1O	1 µM (≈ 0.36 µg/mL)	8 µM (≈ 2.88 µg/mL)	4 µM (≈ 1.44 µg/mL)	2 µM (≈ 0.72 µg/mL)	7.52	2 µM (≈ 0.72 µg/mL)	2 µM (≈ 0.72 µg/mL)	4 µM (≈ 1.44 µg/mL)	2 µM (≈ 0.72 µg/mL)	4 µM (≈ 1.44 µg/mL)	15 µM	8 µM (≈ 2.88 µg/mL)
O=C(Nc1ccc(Br)cc1)c1ccc(Br)cc1O	2 µM (≈ 0.742 µg/mL)	16 µM (≈ 5.94 µg/mL)	8 µM (≈ 2.97 µg/mL)	8 µM (≈ 2.97 µg/mL)	1.9	8 µM (≈ 2.97 µg/mL)	4 µM (≈ 1.48 µg/mL)	8 µM (≈ 2.97 µg/mL)	4 µM (≈ 1.48 µg/mL)	8 µM (≈ 2.97 µg/mL)	7.59 µM	16 µM (≈ 5.94 µg/mL)
